In the RNAGym collection of RNA variant scans (doi:10.1038/nmeth.2970):

B1: NELF-E aptamer (parent)
chain: CCCAACGACUGCCGAGCGAGAUUACGCUUGAGCGCCCCACUGAGGAUGCCCACGGGCGAUUGGGGCACGG

Variants of: B1
Test: HiTS-RAP
Settings: with NELF-E (Drosophila)
How it was run: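 Kd came from weighted Hill fits to the first binding curve, with intensities normalised to sequencing intensity and averaged per sequence, keeping only fits whose variance was below 1,000,000. That curve was imaged on an Illumina GAIIx flowcell, where sequenced aptamer DNA templates with a T7 promoter and ter site had been transcribed in situ by T7 RNA polymerase and halted by GST-Tus (30 minutes, 37°C). Before each image, clusters equilibrated for 30 minutes at room temperature with NELF-E-mOrange at 0.064 to 1000 nM in HEPES binding buffer.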

| Variant | Kd |
| --- | --- |
| CCCGACGACUGCCGAGCGAGAUUACGCUUGAGCGCCCCACUGAGGAUGCCCACGUGCGAUUGGGGCACGG [A4G G55U] | 7.68 nM |
| CCCAACGACUGCCGAGCGAGAUUACGCUGGAGCGCCCCACUGAGGAUGCCAACGGGCGAUUGGGGCACGG [U29G C51A] | 8.11 nM |
| CCCAGCGACUGCCGAGCGAGACUACGCUUGAGCGCCCCACUGAGGAUGCCCACGGGCGAUUGGGGCACGG [A5G U22C] | 5.45 nM |
| CCCAACGACUGCCGAGCGAGAUUGCGCUUGAGCGCCACACUGAGGAUGCCCACGGGCGAUUGGGGCACGG [A24G C37A] | 10.1 nM |
| CCCAACGAGUGCCGAGCGAGAUUACGCUUGAGCGCCCCACUGAGGAUGCCCACGGGCGAUUGGGGCGCGG [C9G A67G] | 6.17 nM |
| CCCAACGACUGCCGAGCGAGAUUACGCUUGAGCGCCCCACUGAGGAUGCCCACGGGCGAUUGGGGCUCGG [A67U] | 6.41 nM |
| CCCAACGACAGCGGAGCGAGAUUACGCUUGAGCGCCCCACUGAGGAUGCCCACGGGCGAUUGGGGCACGG [U10A C13G] | 5.83 nM |
| CCCGACGACUGCCGAGCGAGAUUACGCUUGAGCGCCCCACUGAGGAUGCCCACGGGCGGUUGGGGCACGG [A4G A59G] | 40 nM |
| CCCAACGACUGGCGAGCGAGAUUACGCUUGAGCGCCCCACUGAGGAUGCCCACGGGCGAUUGGAGCACGG [C12G G64A] | 8.49 nM |
| CCCAACGACUGCCGAGCGAGAUUACGCUUGAGCGCCCCACGGAGGAUGCCCACGGGUGAUUGGGGCACGG [U41G C57U] | 6.91 nM |
| CCCAACGACUGCCGAGCGAGAUUACGCUUGAGCGCCCCACUGAGGAUGCCCACGGGCGAUUGGCUCACGG [G64C G65U] | 5.12 nM |
| CCCAACGACUGCCGAGCGAGAUUACGCUGGAGCGCCCCACUGAGGAUGCCCACGGGCGAUUGGAGCACGG [U29G G64A] | 7.34 nM |
| CCCAACGACUGCCGAGCGAGAUUACGCUUGAGCGCCCCUCUGAGGAUGCCCACGGGCGAUAGGGGCACGG [A39U U61A] | 17.4 nM |
| CCCAACGACUGCCGAGCGUGAUGACGCUUGAGCGCCCCACUGAGGAUGCCCACGGGCGAUUGGGGCACGG [A19U U23G] | 6.66 nM |
| CCCAACGACGGCCGAGCGAGAUUUCGCUUGAGCGCCCCACUGAGGAUGCCCACGGGCGAUUGGGGCACGG [U10G A24U] | 6.04 nM |
| CCCAACGUCUGCCGAGCGAGAUUACGCUUGAGCGCCCCACUGAGGAUGCCCACGGACGAUUGGGGCACGG [A8U G56A] | 16.7 nM |
| CCCAAGGACUGCCGAGCGAGAUUAUGCUUGAGCGCCCCACUGAGGAUGCCCACGGGCGAUUGGGGCACGG [C6G C25U] | 5.65 nM |
| CCCAACGACUGCCGAGCGAGAUGACGCUUGAGCGCCCCACUGAGGAUGUCCACGGGCGAUUGGGGCACGG [U23G C49U] | 15.6 nM |
| CCCAACGACUGCCUAGCGAGAUUACGCUUGAGCGCCCCACUGAGGAUGCCCACGGGCGAUUAGGGCACGG [G14U G62A] | 19.1 nM |
| CCCAACGACUGGCGAGCGAGAUUACGCAUGAGCGCCCCACUGAGGAUGCCCACGGGCGAUUGGGGCACGG [C12G U28A] | 6.47 nM |

| Variant | Kd |
| --- | --- |
| CCCAACUACUGCCGAGCGAGAUUACGCUUGAGCGCCCCACUGAGGAUGCCCUCGGGCGAUUGGGGCACGG [G7U A52U] | 19.3 nM |
| CCCAACGACUACCGAGCGAGAUUACGCUUGAGCGCCCCACUGAGGAUGCCCACGGGCGAUUGGGGCUCGG [G11A A67U] | 6.87 nM |
| CCCAACGACUACUGAGCGAGAUUACGCUUGAGCGCCCCACUGAGGAUGCCCACGGGCGAUUGGGGCACGG [G11A C13U] | 5.33 nM |
| CCCAACGAGUGCCGAGCGAGAUUACGCUAGAGCGCCCCACUGAGGAUGCCCACGGGCGAUUGGGGCACGG [C9G U29A] | 6.02 nM |
| CCCAACGACUGCCGAGCGAGAUUACGCUUGAGCGCCCCUCUGAGGAUGCCCGCGGGCGAUUGGGGCACGG [A39U A52G] | 15.5 nM |
| CCCAACGACUGCAGAGCGAGAUUACGCUGGAGCGCCCCACUGAGGAUGCCCACGGGCGAUUGGGGCACGG [C13A U29G] | 5.66 nM |
| CCCAACGUCUGCCGAGGGAGAUUACGCUUGAGCGCCCCACUGAGGAUGCCCACGGGCGAUUGGGGCACGG [A8U C17G] | 6.07 nM |
| CCCAACGGCGGCCGAGCGAGAUUACGCUUGAGCGCCCCACUGAGGAUGCCCACGGGCGAUUGGGGCACGG [A8G U10G] | 5.44 nM |
| CCCAACGGCCGCCGAGCGAGAUUACGCUUGAGCGCCCCACUGAGGAUGCCCACGGGCGAUUGGGGCACGG [A8G U10C] | 5.52 nM |
| CCCAACGACUGCCGAGCGAGAUUACGCUGGAGCGCCCCACUGGGGAUGCCCACGGGCGAUUGGGGCACGG [U29G A43G] | 14 nM |
| CCCAACGACUGCGGAGCGAGAUUACGCUUGAGGGCCCCACUGAGGAUGCCCACGGGCGAUUGGGGCACGG [C13G C33G] | 6.05 nM |
| CCCUAGGACUGCCGAGCGAGAUUACGCUUGAGCGCCCCACUGAGGAUGCCCACGGGCGAUUGGGGCACGG [A4U C6G] | 5.99 nM |
| CCCAACGACUGCCGAGCGAGAUGACGCUUGAGCGCCCCACUGAGGAUGCACACGGGCGAUUGGGGCACGG [U23G C50A] | 16.7 nM |
| CCCAAUGACUGCGGAGCGAGAUUACGCUUGAGCGCCCCACUGAGGAUGCCCACGGGCGAUUGGGGCACGG [C6U C13G] | 5.6 nM |
| CCCAAAGUCUGCCGAGCGAGAUUACGCUUGAGCGCCCCACUGAGGAUGCCCACGGGCGAUUGGGGCACGG [C6A A8U] | 7.06 nM |
| CCCAACGACUGGCGAGCGAGAUUACGCUAGAGCGCCCCACUGAGGAUGCCCACGGGCGAUUGGGGCACGG [C12G U29A] | 5.65 nM |
| CCCAACGACUGGCGAGCGAGAUUACGCUGGAGCGCCCCACUGAGGAUGCCCACGGGCGAUUGGGGCACGG [C12G U29G] | 5.61 nM |
| CCCAACGGAUGCCGAGCGAGAUUACGCUUGAGCGCCCCACUGAGGAUGCCCACGGGCGAUUGGGGCACGG [A8G C9A] | 7.04 nM |
| CCCAUCGACUGCCGAGCGAGAUUAGGCUUGAGCGCCCCACUGAGGAUGCCCACGGGCGAUUGGGGCACGG [A5U C25G] | 6.13 nM |
